Assay results taken from ChEMBL document CHEMBL1122551, “Bis(m-nitrophenyl) and bis(p-nitrophenyl) esters and the phosphorodiamidate of thymidine 5'-phosphate as potential sources of intracellular thymidine 5'-phosphate in mouse cells in culture” (J Med Chem, 1984).

Experiments:
[1] = Time for hydrolysis of half the starting material was studied at a temperature of 27 degrees celsius and aqueous 50 mM phosphate + 10 % p-dioxane (pH 7.6) as medium; assay type: ADME; conditions: phosphate buffer with 10% p-dioxane
Method in brief: (§1)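 Hydrolysis in aqueous 50 mM potassium phosphate, pH 7.6, starting at 0.05 mM substrate. Nitrophenol release was followed spectrophotometrically at 400 nm. Half-life is the time for hydrolysis of half the starting material.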

[2] = Time for hydrolysis of half the starting material was studied at a temperature of 23 degrees celsius and aqueous 50 mM phosphate + 10 % p-dioxane (pH 7.6) as medium; assay type: ADME, Rattus norvegicus; conditions: phosphate buffer with 10% p-dioxane; method in brief: as §1
[3] = tested on: LM; assay: Rate of incorporation of [3H]- into DNA fraction of mouse LM(TK-) cells after 19h of pre-incubation, expressed as cpm 1/(10e6 cells) 1/h; assay type: functional
Method in brief: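 LM(TK-) thymidine-kinase-deficient mouse fibroblasts in DMEM with 10% FBS at 37 °C in 5% CO2. Cells were exposed to [methyl-3H]-labeled compound at 0.9 μM and 1 μCi/mL (0.5% EtOH) for 19 h. Acid-insoluble 3H was counted on CCl3CO2H-washed filters. Rate was expressed per 10^6 cells per hour, using Coulter counts.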

[4] = Time for hydrolysis of half the starting material was studied at a temperature of 37 degrees celsius and aqueous 50 mM phosphate (pH 6) as medium; assay type: ADME; conditions: phosphate buffer
Method in brief: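 Stability in 50 mM potassium phosphate at pH 7.6 or 6.0, 37 °C, followed by paper electrophoresis for up to 72 h. Half-life is the time for hydrolysis of half the starting material.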

[5] = Time for hydrolysis of half the starting material was studied at a temperature of 37 degrees celsius and aqueous 50 mM phosphate + 10 % p-dioxane (pH 7.6) as medium(d=no hydrolysis after 72 h); assay type: ADME; conditions: phosphate buffer with 10% p-dioxane
[6] = Time for hydrolysis of half the starting material was studied at a temperature of 27 degrees celsius and aqueous 50 mM phosphate (pH 7.6) as medium.; assay type: ADME; conditions: phosphate buffer; method in brief: as §1
[7] = tested on: LM; assay: Rate of incorporation of [3H]-into DNA fraction of mouse LM(TK-) cells after 2 hr of pre-incubation, expressed as cpm 1/(10e6 cells) 1/h; assay type: functional
Method in brief: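 LM(TK⁻) mouse L fibroblasts (thymidine-kinase deficient) in DMEM with 10% FBS, 37 °C, 5% CO2. Seeded in 6-cm dishes and grown overnight. Medium replaced with 0.017 μM [1',2',5-³H]-2'-deoxycytidine at 1 μCi/mL, 0.5% EtOH, for 2 h. Cells trypsinized, filter-collected, washed with 5% CCl3CO2H and 70% ethanol, then scintillation-counted. Zero-time blanks taken; cells per dish counted by Coulter.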

CCOP(=O)(Oc1ccc([N+](=O)[O-])cc1)Oc1ccc([N+](=O)[O-])cc1
half-life [1]: 2 h

Cc1cn([C@H]2C[C@H](O)[C@@H](COP(=O)(Oc3cccc([N+](=O)[O-])c3)Oc3cccc([N+](=O)[O-])c3)O2)c(=O)[nH]c1=O
half-life [2]: 4.75 h
Activity [3]: 18.1

Cc1cn([C@H]2C[C@H](O)[C@@H](COP(N)(N)=O)O2)c(=O)[nH]c1=O
half-life [4]: > 72 h
half-life [5]: > 72 h

Cc1cn([C@H]2C[C@H](O)[C@@H](COP(=O)(Oc3ccc([N+](=O)[O-])cc3)Oc3ccc([N+](=O)[O-])cc3)O2)c(=O)[nH]c1=O
half-life [6]: 0.83 h
half-life [1]: 0.58 h

Cc1cn([C@H]2C[C@H](O)[C@@H](COP(=O)(O)Oc3cccc([N+](=O)[O-])c3)O2)c(=O)[nH]c1=O
Activity [3]: 37.6

Nc1ccn([C@H]2C[C@H](O)[C@@H](CO)O2)c(=O)n1 [DOXECITINE]
Activity [7]: 21960

Cc1cn([C@H]2C[C@H](O)[C@@H](CO)O2)c(=O)[nH]c1=O [DOXRIBTIMINE]
Activity [3]: 53
